Results: ChEMBL document CHEMBL3758120, “Synthesis and Mechanism Studies of 1,3-Benzoazolyl Substituted Pyrrolo[2,3-b]pyrazine Derivatives as Nonintercalative Topoisomerase II Catalytic Inhibitors” (J Med Chem, 2016)
The source made the active and inactive calls. The rule behind the calls is not given here.

Experiments:
HL-60 [1] = assay: Induction of apoptosis in human HL60 cells assessed as late apoptotic cells at 1 uM after 12 hrs by annexin V-FITC/propidium iodide staining-based flow cytometric analysis (reference value: 0.17 to 0.18%); assay type: functional
Procedure, shortened: (§1)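 HL-60 cells at 5.0 × 10^5 cells/ml treated for 12 h (0.5–2 μM) or 24 h (0.25–1 μM), washed twice in cold PBS, resuspended in binding buffer, stained with annexin V-FITC and propidium iodide for 15 min in the dark, analysed by flow cytometry within 1 h; quadrants define live, early and late apoptotic cells. Three repeats.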

HL-60 [2] = assay: Induction of apoptosis in human HL60 cells assessed as dead cells at 2 uM after 12 hrs by annexin V-FITC/propidium iodide staining-based flow cytometric analysis (reference value: 0.12 to 0.15%); assay type: functional
[3] = target: T1, DNA topoisomerase 2-alpha (Homo sapiens, UniProt P11388); assay: Inhibition of purified human topoisomerase 2-mediated relaxation of supercoiled pBR322 DNA at 20 uM incubated for 30 mins by agarose gel electrophoresis
Procedure, shortened: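 Reactions contained 0.2 μg supercoiled pBR322 in 50 mM Tris-HCl pH 8.0, 150 mM NaCl, 10 mM MgCl2, 0.5 mM DTT, 30 μg/ml BSA, normally 2 mM ATP (1, 2 or 4 mM in ATP-competition runs). Started with 1 U human Topo II, 30 min at 37 °C, stopped with sarcosyl buffer, run on 1% agarose 1.5 h at 75 V, gel-stained and imaged under UV.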

A549 = assay: Antiproliferative activity against human A549 cells after 48 hrs by MTT assay; assay type: functional, cell-based; conditions: A549, 48 h
Procedure, shortened: (§2)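 Cells seeded at 5000 per well and left overnight, then exposed to increasing concentrations (0-50 μM) for 48 h. […] HL-60/MX2 is a mitoxantrone-selected HL-60 derivative with reduced Topo IIα/β.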

HL-60 [4] = assay: Induction of apoptosis in human HL60 cells assessed as dead cells at 1 uM after 24 hrs by annexin V-FITC/propidium iodide staining-based flow cytometric analysis (reference value: 0.12%); assay type: functional
HL-60 [5] = assay: Induction of apoptosis in human HL60 cells assessed as viable cells at 1 uM after 24 hrs by annexin V-FITC/propidium iodide staining-based flow cytometric analysis (reference value: 97.75%); assay type: functional; conditions: HL-60, 24 h, read-out: Activity; procedure, shortened: as §1
HL-60 [6] = assay: Induction of apoptosis in human HL60 cells assessed as dead cells at 1 uM after 12 hrs by annexin V-FITC/propidium iodide staining-based flow cytometric analysis (reference value: 0.12 to 0.15%); assay type: functional
HL-60 [7] = assay: Induction of apoptosis in human HL60 cells assessed as viable cells at 0.5 uM after 24 hrs by annexin V-FITC/propidium iodide staining-based flow cytometric analysis (reference value: 97.75%); assay type: functional; conditions: HL-60, 24 h, read-out: Activity; procedure, shortened: as §1
HL-60 [8] = assay: Resistance index, ratio of IC50 for human HL60/MX2 cells to IC50 for HL60 cells; assay type: functional
Procedure, shortened: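 Resistance index calculated as MTT-derived IC50 (48 h exposure, 0-50 μM, A570 readout) in HL-60/MX2 divided by IC50 in parental HL-60.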

[9] = target: T1, DNA topoisomerase 2-alpha; assay: Inhibition of purified human topoisomerase 2 using supercoiled pBR322 DNA as substrate assessed as linear DNA formation at 20 uM incubated for 6 mins by agarose gel electrophoresis
Procedure, shortened: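 Human Topo II (6 units) with 0.1 μg supercoiled pBR322 in 50 mM Tris-HCl pH 8.0, 150 mM NaCl, 10 mM MgCl2, 2 mM ATP, 0.5 mM DTT, 30 μg/ml BSA; compounds at 20 μM, etoposide 100 μM. After 6 min at 37 °C, complexes trapped with SDS then EDTA, proteinase K 30 min at 45 °C, heated 72 °C 2 min, run on 1% agarose; linear DNA scored. Antagonism tested by compound pretreatment before etoposide.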

HL-60 [10] = assay: Induction of apoptosis in human HL60 cells assessed as early apoptotic cells at 0.5 uM after 24 hrs by annexin V-FITC/propidium iodide staining-based flow cytometric analysis (reference value: 0.5%); assay type: functional; procedure, shortened: as §1
Raji = assay: Antiproliferative activity against human Raji cells after 48 hrs by MTT assay; assay type: functional, cell-based; procedure, shortened: as §2
HL-60 [11] = assay: Induction of apoptosis in human HL60 cells assessed as late apoptotic cells at 1 uM after 24 hrs by annexin V-FITC/propidium iodide staining-based flow cytometric analysis (reference value: 1.64%); assay type: functional; procedure, shortened: as §1
[12] = target: T2, DNA topoisomerase 1 (Homo sapiens) (UniProt P11387); assay: Inhibition of recombinant human topoisomerase 1-mediated relaxation of supercoiled pBR322 DNA at 50 uM incubated for 30 mins by agarose gel electrophoresis
T2 sequence (whole entry): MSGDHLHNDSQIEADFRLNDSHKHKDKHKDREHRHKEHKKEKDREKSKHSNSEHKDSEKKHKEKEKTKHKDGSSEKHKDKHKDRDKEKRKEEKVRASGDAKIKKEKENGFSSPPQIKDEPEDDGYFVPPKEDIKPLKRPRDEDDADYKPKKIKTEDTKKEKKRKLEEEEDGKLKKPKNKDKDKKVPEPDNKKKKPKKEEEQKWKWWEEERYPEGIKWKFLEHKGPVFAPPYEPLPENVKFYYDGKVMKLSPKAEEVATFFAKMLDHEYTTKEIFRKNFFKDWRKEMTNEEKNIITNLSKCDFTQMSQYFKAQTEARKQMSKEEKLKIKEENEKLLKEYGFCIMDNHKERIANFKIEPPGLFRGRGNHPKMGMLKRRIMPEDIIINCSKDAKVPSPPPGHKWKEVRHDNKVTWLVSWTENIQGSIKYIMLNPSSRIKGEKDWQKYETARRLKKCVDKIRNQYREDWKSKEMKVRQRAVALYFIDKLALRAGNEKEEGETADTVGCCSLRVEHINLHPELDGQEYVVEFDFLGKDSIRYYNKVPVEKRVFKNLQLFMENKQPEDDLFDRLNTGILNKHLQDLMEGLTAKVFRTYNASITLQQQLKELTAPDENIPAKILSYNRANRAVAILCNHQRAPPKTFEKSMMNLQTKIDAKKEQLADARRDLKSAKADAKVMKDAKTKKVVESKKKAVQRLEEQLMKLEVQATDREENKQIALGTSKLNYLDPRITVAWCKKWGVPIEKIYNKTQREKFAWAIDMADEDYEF
Procedure, shortened: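 Supercoiled pBR322 relaxed by Topo I with compound, incubated 30 min at 37 °C, stopped with 1% SDS dye, run on 1% agarose 1 h at 90 V in TAE, stained and imaged under UV; camptothecin as reference.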

[13] = Antiproliferative activity against human MDA-MB-201 cells after 48 hrs by MTT assay; assay type: functional, cell-based; procedure, shortened: as §2
HL-60 [14] = assay: Induction of apoptosis in human HL60 cells assessed as dead cells at 0.5 uM after 12 hrs by annexin V-FITC/propidium iodide staining-based flow cytometric analysis (reference value: 0.12 to 0.15%); assay type: functional
HL-60 [15] = assay: Induction of apoptosis in human HL60 cells assessed as late apoptotic cells at 2 uM after 12 hrs by annexin V-FITC/propidium iodide staining-based flow cytometric analysis (reference value: 0.17 to 0.18%); assay type: functional; procedure, shortened: as §1
K562 = assay: Antiproliferative activity against human K562 cells after 48 hrs by MTT assay; assay type: functional, cell-based; conditions: K562, 48 h; procedure, shortened: as §2

T1 sequence (P11388 whole entry): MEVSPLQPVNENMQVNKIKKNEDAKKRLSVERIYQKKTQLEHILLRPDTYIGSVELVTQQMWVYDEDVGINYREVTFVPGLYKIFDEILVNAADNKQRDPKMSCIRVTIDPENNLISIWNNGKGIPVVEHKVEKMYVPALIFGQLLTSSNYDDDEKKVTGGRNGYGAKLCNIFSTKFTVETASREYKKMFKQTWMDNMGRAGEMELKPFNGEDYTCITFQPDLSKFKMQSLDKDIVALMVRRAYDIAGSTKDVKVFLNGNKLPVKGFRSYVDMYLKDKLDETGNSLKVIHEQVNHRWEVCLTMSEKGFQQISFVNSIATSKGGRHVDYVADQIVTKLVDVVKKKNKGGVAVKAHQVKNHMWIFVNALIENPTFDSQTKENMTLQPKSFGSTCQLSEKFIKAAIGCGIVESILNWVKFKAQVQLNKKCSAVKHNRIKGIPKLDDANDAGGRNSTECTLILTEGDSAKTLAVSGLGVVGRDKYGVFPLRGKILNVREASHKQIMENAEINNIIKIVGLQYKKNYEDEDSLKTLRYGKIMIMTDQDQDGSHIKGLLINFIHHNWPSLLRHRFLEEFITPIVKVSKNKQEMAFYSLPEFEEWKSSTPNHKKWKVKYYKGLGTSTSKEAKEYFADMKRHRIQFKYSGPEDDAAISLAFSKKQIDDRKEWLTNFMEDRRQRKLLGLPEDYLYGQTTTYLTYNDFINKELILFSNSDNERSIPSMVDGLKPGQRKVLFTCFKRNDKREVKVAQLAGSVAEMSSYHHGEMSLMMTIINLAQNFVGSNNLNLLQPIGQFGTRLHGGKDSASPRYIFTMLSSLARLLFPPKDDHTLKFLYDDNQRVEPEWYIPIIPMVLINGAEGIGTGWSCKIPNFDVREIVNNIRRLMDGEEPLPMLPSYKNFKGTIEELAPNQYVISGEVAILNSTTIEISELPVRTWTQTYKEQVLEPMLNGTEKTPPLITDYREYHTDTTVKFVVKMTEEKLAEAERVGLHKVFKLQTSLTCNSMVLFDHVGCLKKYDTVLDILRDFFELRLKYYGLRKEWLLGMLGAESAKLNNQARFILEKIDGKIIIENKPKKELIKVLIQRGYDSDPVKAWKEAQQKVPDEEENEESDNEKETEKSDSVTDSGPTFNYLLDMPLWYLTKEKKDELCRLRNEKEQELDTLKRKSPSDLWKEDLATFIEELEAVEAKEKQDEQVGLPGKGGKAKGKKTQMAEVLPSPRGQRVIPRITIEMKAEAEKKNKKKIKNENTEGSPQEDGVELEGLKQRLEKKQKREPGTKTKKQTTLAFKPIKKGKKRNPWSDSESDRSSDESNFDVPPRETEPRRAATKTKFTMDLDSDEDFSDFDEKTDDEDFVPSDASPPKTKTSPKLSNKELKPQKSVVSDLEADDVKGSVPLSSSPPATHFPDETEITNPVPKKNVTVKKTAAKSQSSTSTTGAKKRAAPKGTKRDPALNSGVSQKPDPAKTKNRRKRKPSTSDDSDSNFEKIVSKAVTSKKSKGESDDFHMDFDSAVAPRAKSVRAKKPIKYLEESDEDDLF

Row | SMILES | Activity (HL-60 [1]) | Activity (HL-60 [2]) | inhibition [3] | IC50 (A549) | Activity (HL-60 [4]) | viability at 1 µM (HL-60 [5]) | Activity (HL-60 [6]) | viability at 0.5 µM (HL-60 [7]) | Ratio IC50 (HL-60 [8]) | inhibition [9] | Activity (HL-60 [10]) | IC50 (Raji) | Activity (HL-60 [11]) | inhibition [12] | IC50 [13] | Activity (HL-60 [14]) | Activity (HL-60 [15]) | IC50 (K562)
1 | CCN(CC)CCCCn1c(N)c(-c2nc3ccccc3[nH]2)c2nc(C#N)c(C#N)nc21 | 1.19% | 1.36% | Active | 5.75 µM | 12.63% | 32.9% | 0.25% | 78.7% | 3.3 | inactive | 3.24% | 2.64 µM | 45.05% | inactive | 0.64 µM | 0.1% | 46.73% | 1.44 µM
2 | CN(C)CCCCn1c(N)c(-c2nc3ccccc3[nH]2)c2nc(C#N)c(C#N)nc21 | 0.39% | 1.96% | Active | 8.24 µM | 8.31% | 0.65% | 0.11% | 13.9% | 4.1 | inactive | 4.45% | 2.56 µM | 90.51% | inactive | 0.53 µM | 0.05% | 64.15% | 1.43 µM
